These results are taken from ChEMBL document CHEMBL1148827, “An investigation into the cytotoxicity and mode of action of some novel N-alkyl-substituted isatins” (J Med Chem, 2007).

Test [1] concerns U-937. Description: Cytotoxicity against human U937 cells by MTS assay after 24 hrs. It is filed as functional, cell-based. The note with it: U-937, 24 h.
The test system of test [2] is Jurkat. Briefly: Cytotoxicity against human Jurkat cells by MTS assay after 24 hrs. The test is classed as functional, cell-based.
Another test relates to MCF7. Description: Cytotoxicity against human MCF7 cells by MTS assay after 24 hrs. Particulars: MCF7, 24 h. The test is classed as functional, cell-based. In general terms: Tetrazolium dyes change colour on reduction, which living cells bring about.
The nature of test [3]: Cytotoxicity against human […] cells by MTS assay after 24 hrs. It is filed as functional, cell-based.
For the next test, the system named is HCT-116. Description: Cytotoxicity against human HCT116 cells by MTS assay after 24 hrs. The note with it: HCT-116, 24 h. It is filed as functional, cell-based.
The test system of the next test is PC-3. Briefly: Cytotoxicity against human PC3 cells by MTS assay after 24 hrs. The test is classed as functional, cell-based. The note with it: PC-3, 24 h.
The test system of test [4] is U-937. Description: Effect on U937 cell morphology assessed as irregular membrane protrusions at 0.39 ug/ml after 24 hrs. The test is classed as functional, cell-based. Particulars: Homo sapiens. The procedure, abridged: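 U937 cells (1.0 × 10⁴) exposed to compounds at 0.39 µg/mL for 24 h, with DMSO vehicle as control. Examined by brightfield light microscopy at 1000× magnification.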

The test system of another test is A-375. Briefly: Cytotoxicity against human A375 cells by MTS assay after 24 hrs. It is filed as functional, cell-based. The note with it: A-375, 24 h.
For the next test, the species on record is Bos taurus. Description: Inhibition of bovine neuronal tubulin polymerization at 10 uM. The procedure, abridged: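 Polymerization followed 1 h at 37 °C by fluorescence, ex 360 ± 10 nm / em 440 ± 10 nm. Duplicate wells.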
Test [5] has as its system U-937. Description: Cell cycle arrest in human U937 cells assessed as increase in S and sub G1 phase accumulation at 2 uM. It is filed as functional, cell-based. A digest of the protocol: (§1)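 U937 cells treated 4 h or 24 h against DMSO vehicle, with 0.5 µM vinblastine sulfate as reference. Cells (2.0 × 10⁴) fixed in ice-cold 70% ethanol at -20 °C for 30 min to overnight. Stained 30 min at 37 °C with 40 µg/mL PI plus 100 µg/mL RNase A in PBS pH 7.4. DNA content read by flow cytometry and cell-cycle phase proportions calculated.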

For test [6], the system named is U-937. Description: Cell cycle arrest in human U937 cells assessed as increase in S and sub G1 phase accumulation at 1 uM. The test is classed as functional, cell-based. The procedure, abridged:
as §1

The test system of test [7] is U-937. Description: Activation of caspase in U937 cells after 5 hrs relative to staurosporine. The test is classed as cell-based. Particulars: Homo sapiens. The procedure, abridged: (§2)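 Cells exposed to test compound for 5 h at 37 °C; 2 µM staurosporine as positive control. Apo-ONE homogeneous caspase-3/7 reagent then added for 1 h at room temperature. Fluorescence read at excitation 485 nm, emission 520 nm. Values normalized to staurosporine. Means ± SE of one representative experiment run in triplicate.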

Test [8] deals with U-937. Briefly: Effect on stability of microtubules in U937 cells assessed as alteration of microtubule organisation at 1.7 uM after 24 hrs. It is filed as functional, cell-based. Particulars: Homo sapiens. A digest of the protocol: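 U937 cells (2.2 × 10⁵/mL) seeded, held 24 h, then exposed 24 h to 0.78 µg/mL (1.7 µM) compound. Controls: 2 µM vinblastine or 2.5% DMSO. […] Cells washed in PBS and imaged by confocal microscopy, excitation 488 nm, emission 500–540 nm.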

Test [9] deals with Jurkat. Briefly: Activation of caspase in Jurkat cells after 5 hrs relative to staurosporine. The test is classed as cell-based. Particulars: Homo sapiens. A digest of the protocol:
as §2

A further test has as its target Tubulin. Briefly: Displacement of [3H]colchicine from tubulin by scintillation proximity assay. The test is classed as protein-complex assay, Homo sapiens. In general terms: Loss of bound radioactivity is the signal in a displacement assay; it reports binding, not function.

Active and inactive are the calls of the source. The calls are words filed in the database; no cut-off is given here.

For orientation: IC50 means the concentration needed to halve the response being measured. Lower therefore signals inhibition by little substance. Take `COc1ccc(CN2C(=O)C(=O)c3cc(Br)ccc32)cc1`: the IC50 in the test with U-937 [1] was greater than 36100 nM.

In the case of `O=C(O)c1ccc(CN2C(=O)C(=O)c3cc(Br)cc(Br)c32)cc1`, the IC50 in the test with Jurkat [2], in the test with MCF7 and with U-937 [1] was greater than 14200 nM in each case.

Consider `CC(C)(C)c1ccc(CN2C(=O)C(=O)c3cc(Br)cc(Br)c32)cc1`, for which the IC50 in [3] was 980 nM; in the test on HCT-116 it was 1660 nM; in the test with PC-3, 3060 nM; with Jurkat [2] it was 660 nM; in the test with MCF7 it was 2640 nM; with U-937 [1] it was 1130 nM. Besides, in the test on A-375, inhibition was half-maximal at 890 nM (IC50). Also, the result with U-937 [4] was Active.

`CC[C@]1(O)C[C@@H]2CN(CCc3c([nH]c4ccccc34)[C@@](C(=O)OC)(c3cc4c(cc3OC)N(C)[C@H]3[C@@](O)(C(=O)OC)[C@H](OC(C)=O)[C@]5(CC)C=CCN6CC[C@]43[C@@H]65)C2)C1` [VINBLASTINE]: half-maximal inhibition with U-937 [1] (IC50) was put at 6880 nM.

Regarding `O=C1C(=O)N(Cc2ccc(Cl)cc2)c2c(Br)cc(Br)cc21`, the IC50 was 2770 nM in test [3]; 1840 nM with HCT-116; 2170 nM in the test with PC-3; 500 nM in the test on Jurkat [2]; 3870 nM in the test on MCF7; 980 nM in the test on U-937 [1]. In the test on A-375, half-maximal inhibition (IC50) was put at 1680 nM.

For the molecule `O=C1C(=O)N(Cc2ccc(-c3ccccc3)cc2)c2c(Br)cc(Br)cc21`, the result in the test listed under Bos taurus was Active. In addition, the IC50 stood at 2060 nM in [3]; 830 nM with HCT-116; 3420 nM in the test with PC-3; 740 nM in the test on Jurkat [2]; 4880 nM with MCF7; 760 nM in the test on U-937 [1]. Moreover, in the test on A-375, the IC50 amounted to 1190 nM.

On to `O=C1C(=O)N(Cc2ccccc2)c2c(Br)cc(Br)cc21`, for which the IC50 with Jurkat [2] was determined as 1140 nM; with MCF7, 7090 nM; in the test with U-937 [1], 1140 nM.

Take `Cc1ccc(CN2C(=O)C(=O)c3cc(Br)cc(Br)c32)cc1`: the outcome in the test filed under Bos taurus, in the test on U-937 [5] and with U-937 [6] was Active. Besides, the IC50 in test [3] is 1910 nM; in the test with HCT-116, 1220 nM; in the test on PC-3 it was 4570 nM; in the test with Jurkat [2], 490 nM; with MCF7, 11000 nM; in the test on U-937 [1], 490 nM. The molecule also had an IC50 with A-375 of 2000 nM.

`COc1ccc(CN2C(=O)C(=O)c3ccc(Br)cc32)cc1`: the IC50 with U-937 [1] was determined as 34100 nM.

In the case of `O=C1C(=O)N(Cc2ccc(C(F)(F)F)cc2)c2c(Br)cc(Br)cc21`, the result in the test on U-937 [7], in the test filed under Bos taurus, in the test on U-937 [5], in the test on U-937 [8], in the test on Jurkat [9] and in the test with U-937 [6] was Active. In addition, the half-inhibitory concentration (IC50) came out at 540 nM in test [3]; 840 nM with HCT-116; 1170 nM with PC-3; 690 nM with Jurkat [2]; 7130 nM in the test with MCF7; 800 nM in the test with U-937 [1]. The molecule further had an IC50 in the test with A-375 of 1250 nM.

In the case of `O=C1C(=O)N(Cc2ccc(Br)cc2)c2c(Br)cc(Br)cc21`, the IC50 in test [3] is 1900 nM; in the test on HCT-116 it was 530 nM; with PC-3, 3440 nM; in the test with Jurkat [2] it was 630 nM; in the test on MCF7, 5270 nM; in the test on U-937 [1], 630 nM. The same molecule had an IC50 in the test with A-375 of 1220 nM.

For `C=CCN1C(=O)C(=O)c2cc(Br)cc(Br)c21`, the IC50 in the test with U-937 [1] came out at 6670 nM.

Regarding `CC(C)CCN1C(=O)C(=O)c2cc(Br)cc(Br)c21`, the IC50 in the test with Jurkat [2] was determined as 3470 nM; with MCF7, 7490 nM; with U-937 [1], 2400 nM. Besides, the result in the test with U-937 [4] was Active.

Turning to `O=C1C(=O)N(Cc2ccc(C(F)(F)F)cc2)c2cc(Br)ccc21`, the IC50 with Jurkat [2] and in the test with U-937 [1] was 5210 nM each time.

As to `COc1ccc(CN2C(=O)C(=O)c3c(Br)cccc32)cc1`, the IC50 with U-937 [1] is greater than 36100 nM.

In the case of `O=C1C(=O)N(Cc2ccc(I)cc2)c2c(Br)cc(Br)cc21`, the IC50 in test [3] was 2920 nM; in the test with HCT-116, 3360 nM; with PC-3 it was 10900 nM; with Jurkat [2], 580 nM; in the test with MCF7 it was 4220 nM; with U-937 [1], 2300 nM. The same molecule came in with an IC50 in the test on A-375 of 2400 nM. For the same molecule, in the test with U-937 [4], the result was Active.

As to `COCCN1C(=O)C(=O)c2cc(Br)cc(Br)c21`, the IC50 in the test on Jurkat [2] turned out to be 8950 nM; with MCF7 it was 6670 nM; in the test on U-937 [1], 3440 nM.

The molecule `COc1ccc(CN2C(=O)C(=O)c3ccccc32)cc1` gave an IC50 in the test on U-937 [1] greater than 46800 nM.

With `COc1cccc(CN2C(=O)C(=O)c3cc(Br)cc(Br)c32)c1`, the IC50 was 2000 nM in the test with Jurkat [2], 2350 nM in the test on MCF7 and 1760 nM in the test with U-937 [1].

As for `O=C1C(=O)N(Cc2ccc([N+](=O)[O-])cc2)c2c(Br)cc(Br)cc21`, the IC50 was found to be 2750 nM in [3]; 2700 nM in the test with HCT-116; 890 nM in the test with Jurkat [2]; 4320 nM in the test with MCF7; 890 nM with U-937 [1]; 2500 nM in the test with A-375.

Regarding `COC(=O)c1ccc(CN2C(=O)C(=O)c3cc(Br)cc(Br)c32)cc1`, the IC50 in the test on Jurkat [2] was 1190 nM; with MCF7 it was 9050 nM; in the test on U-937 [1] it was 1190 nM.

For `O=C1C(=O)N(Cc2ccccc2[N+](=O)[O-])c2c(Br)cc(Br)cc21`, the IC50 stood at 3180 nM in the test with MCF7 and 2270 nM in the test with U-937 [1].

Regarding `O=C1C(=O)N(C/C=C/c2ccccc2)c2c(Br)cc(Br)cc21`, the result in the test listed under Bos taurus and in the test on U-937 [4] was Active. In addition, the IC50 came out at 1420 nM in the test on Jurkat [2], 7810 nM with MCF7 and 2370 nM with U-937 [1].

At Tubulin, `COc1cc(-c2ccc3c(c2)NC(=O)/C3=C\c2ccc[nH]2)ccc1O` showed an IC50 of 130 nM.

For `COc1ccc(CN2C(=O)C(=O)c3cccc(Br)c32)cc1`, inhibition with U-937 [1] was half-maximal at 17600 nM (IC50). That is a double-digit micromolar value.
